Source: ChEMBL document CHEMBL1667739, “Pitiprolamide, a proline-rich dolastatin 16 analogue from the marine cyanobacterium Lyngbya majuscula from Guam” (J Nat Prod, 2011)

What was measured:
Assay type in all cases: functional
Settings in all cases: ATCC 25177, 288 h, read-out: DIZ
[1] = system: Mycobacterium tuberculosis; assay: Antimycobacterial activity against Mycobacterium tuberculosis ATCC 25177 at 1 ug after 12 days by disc diffusion assay
Summary of the method: (§1)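 Compound dissolved in EtOH and loaded onto sterile filter-paper discs. Dried discs were placed on an inoculated agar plate and incubated 12 days at 37 °C. The diameter of the inhibition zone was then measured.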

[2] = system: Mycobacterium tuberculosis; assay: Antimycobacterial activity against Mycobacterium tuberculosis ATCC 25177 at 5 ug after 12 days by disc diffusion assay; summary of the method: as §1
[3] = system: Mycobacterium tuberculosis; assay: Antimycobacterial activity against Mycobacterium tuberculosis ATCC 25177 at 10 ug after 12 days by disc diffusion assay; summary of the method: as §1

CN[C@@H]1[C@H](O[C@H]2[C@H](O[C@H]3[C@H](O)[C@@H](O)[C@H](N=C(N)N)[C@@H](O)[C@@H]3N=C(N)N)O[C@@H](C)[C@]2(O)C=O)O[C@@H](CO)[C@H](O)[C@H]1O [STREPTOMYCIN]
zone of inhibition at 1 µg/disc [1]: 0 mm | zone of inhibition at 5 µg/disc [2]: 30 mm | zone of inhibition at 10 µg/disc [3]: 40 mm
